Results from ChEMBL document CHEMBL4689842, “EUbOPEN Chemogenomics Library wave 1” (2021).

Key:
[1] = system: U2OS; assay: Multiplex assay against U2OS; assay type: toxicity, cell-based; conditions: human
Procedure, shortened: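 Live cells were stained at seeding with Hoechst33342, BioTracker Green Microtubule Cytoskeleton Dye, MitoTracker Red and Annexin V Alexa Fluor 680. Following compound addition, they were imaged on a CQ1 microscope at 37°C and 5% CO2 and gated by CellPathfinder machine learning into Hoechst high-intensity objects or normal cells, with normal cells split into healthy, pyknosed or fragmented nuclei and pyknosed cells into mitotic or apoptotic. Tubulin, mitochondrial-mass and membrane-permeability phenotypes are per cents of healthy-nucleus cells.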

[2] = system: HEK-293T; assay: Incucyte cell viability with HEK293T; assay type: toxicity, cell-based; conditions: human, 10 µM, compound concentration 10 uM; further: filed as whole numbers so only -1 and 0 and 1 occur
[3] = 12 h, 1 µM, compound concentration 1 uM, replicate 1
[4] = 12 h, 1 µM, compound concentration 1 uM, replicate 2
[5] = 12 h, 10 µM, compound concentration 10 uM, replicate 1
[6] = 12 h, 10 µM, compound concentration 10 uM, replicate 2
[7] = 24 h, 1 µM, compound concentration 1 uM, replicate 1
[8] = 24 h, 1 µM, compound concentration 1 uM, replicate 2
[9] = 24 h, 10 µM, compound concentration 10 uM, replicate 1
[10] = 24 h, 10 µM, compound concentration 10 uM, replicate 2
[11] = 48 h, 1 µM, compound concentration 1 uM, replicate 1
[12] = 48 h, 1 µM, compound concentration 1 uM, replicate 2
[13] = 48 h, 10 µM, compound concentration 10 uM, replicate 1
[14] = 48 h, 10 µM, compound concentration 10 uM, replicate 2

## COc1ccc(NS(=O)(=O)c2sc3ccc(Cl)cc3c2C)cc1N1CCNCC1.Cl
[1]; [3]
  Population Apoptotic (%): 57%
  Population Fragmented Nuclei (%): 12%
  Population Healthy Nuclei (%): 74%
  Population Hoechst High Intensity Objects (%): 6%
  Population Membrane Permeable-Phenotype (%): 6%
  Population Mitochondria Different-Phenotype (%): 11%
  Population Mitotic Cells (%): 42%
  Population Normal (%): 93%
  Population Pyknosed Nuclei (%): 12%
  Population Tubulin-Different-Phenotype (%): 10%
  Total Cell Count: 172
[1]; [4]
  Population Apoptotic (%): 28%
  Population Fragmented Nuclei (%): 13%
  Population Healthy Nuclei (%): 69%
  Population Hoechst High Intensity Objects (%): 12%
  Population Membrane Permeable-Phenotype (%): 0%
  Population Mitochondria Different-Phenotype (%): 26%
  Population Mitotic Cells (%): 71%
  Population Normal (%): 87%
  Population Pyknosed Nuclei (%): 16%
  Total Cell Count: 69
[1]; [5]
  Population Apoptotic (%): 43%
  Population Fragmented Nuclei (%): 12%
  Population Healthy Nuclei (%): 57%
  Population Hoechst High Intensity Objects (%): 5%
  Population Membrane Permeable-Phenotype (%): 29%
  Population Mitochondria Different-Phenotype (%): 97%
  Population Mitotic Cells (%): 56%
  Population Normal (%): 94%
  Population Pyknosed Nuclei (%): 30%
  Population Tubulin-Different-Phenotype (%): 97%
  Total Cell Count: 162
[1]; [6]
  Population Apoptotic (%): 61%
  Population Fragmented Nuclei (%): 14%
  Population Healthy Nuclei (%): 56%
  Population Hoechst High Intensity Objects (%): 4%
  Population Membrane Permeable-Phenotype (%): 25%
  Population Mitochondria Different-Phenotype (%): 100%
  Population Mitotic Cells (%): 38%
  Population Normal (%): 95%
  Population Pyknosed Nuclei (%): 29%
  Population Tubulin-Different-Phenotype (%): 94%
  Total Cell Count: 49
[1]; [7]
  Population Apoptotic (%): 52%
  Population Healthy Nuclei (%): 76%
  Population Hoechst High Intensity Objects (%): 5%
  Population Membrane Permeable-Phenotype (%): 3%
  Population Mitochondria Different-Phenotype (%): 10%
  Population Mitotic Cells (%): 48%
  Population Normal (%): 95%
  Population Pyknosed Nuclei (%): 13%
  Population Tubulin-Different-Phenotype (%): 6%
  Total Cell Count: 174
[1]; [8]
  Population Apoptotic (%): 33%
  Population Fragmented Nuclei (%): 10%
  Population Healthy Nuclei (%): 77%
  Population Hoechst High Intensity Objects (%): 3%
  Population Membrane Permeable-Phenotype (%): 5%
  Population Mitochondria Different-Phenotype (%): 13%
  Population Mitotic Cells (%): 66%
  Population Normal (%): 96%
  Population Pyknosed Nuclei (%): 12%
  Population Tubulin-Different-Phenotype (%): 5%
  Total Cell Count: 67
[1]; [9]
  Population Apoptotic (%): 61%
  Population Fragmented Nuclei (%): 17%
  Population Healthy Nuclei (%): 51%
  Population Hoechst High Intensity Objects (%): 7%
  Population Membrane Permeable-Phenotype (%): 35%
  Population Mitochondria Different-Phenotype (%): 98%
  Population Mitotic Cells (%): 38%
  Population Normal (%): 92%
  Population Pyknosed Nuclei (%): 31%
  Population Tubulin-Different-Phenotype (%): 95%
  Total Cell Count: 200
[1]; [10]
  Population Apoptotic (%): 68%
  Population Fragmented Nuclei (%): 16%
  Population Healthy Nuclei (%): 47%
  Population Hoechst High Intensity Objects (%): 2%
  Population Membrane Permeable-Phenotype (%): 55%
  Population Mitochondria Different-Phenotype (%): 97%
  Population Mitotic Cells (%): 32%
  Population Normal (%): 97%
  Population Pyknosed Nuclei (%): 35%
  Population Tubulin-Different-Phenotype (%): 91%
  Total Cell Count: 51
[1]; [11]
  Population Apoptotic (%): 36%
  Population Fragmented Nuclei (%): 8%
  Population Healthy Nuclei (%): 82%
  Population Hoechst High Intensity Objects (%): 3%
  Population Membrane Permeable-Phenotype (%): 3%
  Population Mitochondria Different-Phenotype (%): 8%
  Population Mitotic Cells (%): 64%
  Population Pyknosed Nuclei (%): 9%
  Population Tubulin-Different-Phenotype (%): 6%
  Total Cell Count: 178
[1]; [12]
  Population Apoptotic (%): 22%
  Population Fragmented Nuclei (%): 13%
  Population Healthy Nuclei (%): 73%
  Population Hoechst High Intensity Objects (%): 4%
  Population Membrane Permeable-Phenotype (%): 7%
  Population Mitochondria Different-Phenotype (%): 20%
  Population Mitotic Cells (%): 77%
  Population Normal (%): 96%
  Population Pyknosed Nuclei (%): 12%
  Population Tubulin-Different-Phenotype (%): 11%
  Total Cell Count: 73
[1]; [13]
  Population Apoptotic (%): 73%
  Population Fragmented Nuclei (%): 20%
  Population Healthy Nuclei (%): 37%
  Population Hoechst High Intensity Objects (%): 12%
  Population Membrane Permeable-Phenotype (%): 46%
  Population Mitochondria Different-Phenotype (%): 94%
  Population Mitotic Cells (%): 26%
  Population Normal (%): 87%
  Population Pyknosed Nuclei (%): 41%
  Population Tubulin-Different-Phenotype (%): 98%
  Total Cell Count: 281
[1]; [14]
  Population Apoptotic (%): 68%
  Population Fragmented Nuclei (%): 17%
  Population Healthy Nuclei (%): 56%
  Population Hoechst High Intensity Objects (%): 6%
  Population Membrane Permeable-Phenotype (%): 56%
  Population Mitochondria Different-Phenotype (%): 93%
  Population Mitotic Cells (%): 31%
  Population Normal (%): 93%
  Population Pyknosed Nuclei (%): 26%
  Population Tubulin-Different-Phenotype (%): 82%
  Total Cell Count: 75
[2]; 0 h, replicate number 2, timepoint 0 hours
  Growth Rate: 1
[2]; 6 h, replicate number 1, timepoint 6 hours
  Growth Rate: 0
[2]; 12 h, replicate number 1, timepoint 12 hours
  Growth Rate: 0
[2]; 18 h, replicate number 1, timepoint 18 hours
  Growth Rate: 0
[2]; 24 h, replicate number 1, timepoint 24 hours
  Growth Rate: 0
